Results published in ChEMBL document CHEMBL3259662 (ACS Med Chem Lett, 2014).
≈ marks a conversion by molar mass, not a printed value. Blank lines part the entries; values can stand above or below the compound they belong to. Calls of active or inactive are those of the source. The calls are words filed in the database; no cut-off is given here.

What was measured:
[1] = Retention time of the compound by reverse phase HPLC analysis; type: physicochemical
Summary of the method: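 Reverse-phase HPLC on a C-18 column (25 cm × 4.6 mm, 5 μM) at 1 mL/min over 40 min. The gradient ran 85−5% with A = 0.1% TFA in H2O and B = 0.1% TFA in CH3CN. Detection was at 220 nm.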

Cryptococcus neoformans [2] = assay: Antifungal activity against Cryptococcus neoformans ATCC 90113 after 70 to 74 hrs by CLSI method; type: functional, organism-based; conditions: for IC50 / MIC: Cryptococcus neoformans, ATCC 90113
Summary of the method: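 Growth inhibition of C. neoformans per the CLSI protocol. […] MIC is the lowest test concentration with no detectable growth. MFC is the lowest concentration killing 100% of the organism.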

Candida albicans = assay: Antifungal activity against Candida albicans by CLSI method; type: functional, organism-based
BT-549 = assay: Cytotoxicity against human BT549 cells assessed as cell viability after 48 hrs by neutral red uptake assay; type: cell-based; conditions: bt-549, 48 h
Summary of the method: (§1)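 Neutral red uptake assay in human cancer lines SK-MEL, KB, BT-549 and SK-OV-3 and in noncancerous mammalian kidney cells VERO and LLC-PK1. The highest tested concentration was 10 μg/mL.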

SK-OV-3 = assay: Cytotoxicity against human SKOV3 cells assessed as cell viability after 48 hrs by neutral red uptake assay; type: cell-based; conditions: sk-ov-3, 48 h; summary of the method: as §1
Pichia kudriavzevii = assay: Antifungal activity against Candida krusei by CLSI method; type: functional, organism-based
Aspergillus fumigatus = assay: Antifungal activity against Aspergillus fumigatus by CLSI method; type: functional, organism-based
SK-MEL = assay: Cytotoxicity against human SK-MEL cells assessed as cell viability after 48 hrs by neutral red uptake assay; type: cell-based; summary of the method: as §1
[3] = Selectivity index, ratio of cytotoxicity for African green monkey Vero cells to IC50 for Cryptococcus neoformans ATCC 90113; type: toxicity, cell-based; conditions: read-out: Selectivity Index
Staphylococcus aureus [4] = assay: Antibacterial activity against methicillin-resistant Staphylococcus aureus ATCC 33591 after 16 to 20 hrs by CLSI method; type: functional, organism-based; conditions: for MIC / IC50: Staphylococcus aureus, ATCC 33591; for IC50: read-out: IC50
[5] = Selectivity index, ratio of cytotoxicity for human SK-MEL cells to IC50 for Cryptococcus neoformans ATCC 90113; type: toxicity, cell-based; conditions: read-out: Selectivity Index
Vero = assay: Cytotoxicity against African green monkey Vero cells assessed as cell viability after 48 hrs by neutral red uptake assay; type: cell-based; conditions: chlorocebus sabaeus; summary of the method: as §1
[6] = Selectivity index, ratio of cytotoxicity for human BT549 cells to IC50 for Cryptococcus neoformans ATCC 90113; type: toxicity, cell-based, BT-549; conditions: read-out: Selectivity Index
[7] = Selectivity index, ratio of cytotoxicity for human SKOV3 cells to IC50 for Cryptococcus neoformans ATCC 90113; type: toxicity, cell-based, SK-OV-3; conditions: read-out: Selectivity Index
Cryptococcus neoformans [8] = assay: Ratio of amphotericin B MFC to compound MFC for Cryptococcus neoformans ATCC 90113 after 70 to 74 hrs by CLSI method; type: functional
Staphylococcus aureus [9] = assay: Antibacterial activity against Staphylococcus aureus ATCC 29213 by CLSI method; type: functional, organism-based
LLC-PK1 = assay: Cytotoxicity against pig LLC-PK1 cells assessed as cell viability after 48 hrs by neutral red uptake assay; type: cell-based, Sus scrofa; conditions: llc-pk1, 48 h; summary of the method: as §1
Nakaseomyces glabratus = assay: Antifungal activity against Candida glabrata by CLSI method; type: functional, organism-based
KB = assay: Cytotoxicity against human KB cells assessed as cell viability after 48 hrs by neutral red uptake assay; type: cell-based; summary of the method: as §1
[10] = Selectivity index, ratio of cytotoxicity for human KB cells to IC50 for Cryptococcus neoformans ATCC 90113; type: toxicity, cell-based; conditions: read-out: Selectivity Index
[11] = Selectivity index, ratio of cytotoxicity for pig LLC-PK1 cells to IC50 for Cryptococcus neoformans ATCC 90113; type: toxicity, cell-based; conditions: read-out: Selectivity Index
Escherichia coli = assay: Antibacterial activity against Escherichia coli ATCC 35218 after 16 to 20 hrs by CLSI method; type: functional, organism-based
Lipid bilayer = assay: Binding affinity to small unilamellar vesicles assessed as destruction of membrane by transmission electron microscopy
Summary of the method: (§2)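 Small unilamellar vesicles were made by a literature method, either EYPC/EYPG or EYPC/cholesterol, and incubated with or without peptide. Samples were deposited on carbon-coated copper grids, negatively stained with 2% (w/v) phosphotungstic acid and imaged by TEM to judge vesicle integrity and morphology.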

[12] = Binding affinity to EYPC/cholesterol by transmission electron microscopy; summary of the method: as §2
[13] = Binding affinity to EYPC/EYPG assessed as disruption of SUVs integrity by transmission electron microscopy; summary of the method: as §2

SMILES: CC(C)(C)OC(=O)N[C@@H](CCCNC(=N)N)C(=O)N[C@@H](Cc1c[nH]c(-c2ccc(C(C)(C)C)cc2)n1)C(=O)N[C@@H](CCCNC(=N)N)C(=O)NCc1ccccc1
Retention_time [1]: 24.41 min
MFC100 (Cryptococcus neoformans [2]): 0.63 µg/mL (≈ 0.798 µM)
IC50 (Cryptococcus neoformans [2]): 0.18 µg/mL (≈ 0.228 µM)
MIC (Cryptococcus neoformans [2]): 0.63 µg/mL (≈ 0.798 µM)
Activity (Candida albicans): inactive
Activity (BT-549): > 10 µg/mL
Activity (SK-OV-3): > 10 µg/mL
Activity (Pichia kudriavzevii): inactive
Activity (Aspergillus fumigatus): inactive
Activity (SK-MEL): > 10 µg/mL
selectivity ratio [3]: > 55.6
MBC100 (Staphylococcus aureus [4]): inactive
MIC (Staphylococcus aureus [4]): 20 µg/mL (≈ 25.3 µM)
IC50 (Staphylococcus aureus [4]): 11.5 µg/mL (≈ 14.6 µM)
selectivity ratio [5]: > 55.6
Activity (Vero): > 10 µg/mL
selectivity ratio [6]: > 55.6
selectivity ratio [7]: > 55.6
Ratio (Cryptococcus neoformans [8]): 2
IC50 (Staphylococcus aureus [9]): 12.5 µg/mL (≈ 15.9 µM)
MBC100 (Staphylococcus aureus [9]): inactive
MIC (Staphylococcus aureus [9]): 20 µg/mL (≈ 25.3 µM)
Activity (LLC-PK1): > 10 µg/mL
Activity (Nakaseomyces glabratus): inactive
Activity (KB): > 10 µg/mL
selectivity ratio [10]: > 55.6
selectivity ratio [11]: > 55.6
Activity (Escherichia coli): inactive

SMILES: CC(C)(C)OC(=O)N[C@@H](CCCNC(=N)N)C(=O)N[C@@H](Cc1c[nH]c(-c2ccc(-c3ccccc3)cc2)n1)C(=O)N[C@@H](CCCNC(=N)N)C(=O)NCc1ccccc1
Retention_time [1]: 24.04 min
MFC100 (Cryptococcus neoformans [2]): 0.31 µg/mL (≈ 0.383 µM)
IC50 (Cryptococcus neoformans [2]): 0.2 µg/mL (≈ 0.247 µM)
MIC (Cryptococcus neoformans [2]): 0.31 µg/mL (≈ 0.383 µM)
Activity (Candida albicans): inactive
Activity (BT-549): > 10 µg/mL
Activity (SK-OV-3): > 10 µg/mL
Activity (Pichia kudriavzevii): inactive
Activity (Aspergillus fumigatus): inactive
Activity (SK-MEL): > 10 µg/mL
selectivity ratio [3]: > 50
MBC100 (Staphylococcus aureus [4]): 20 µg/mL (≈ 24.7 µM)
MIC (Staphylococcus aureus [4]): 20 µg/mL (≈ 24.7 µM)
IC50 (Staphylococcus aureus [4]): 10.8 µg/mL (≈ 13.3 µM)
selectivity ratio [5]: > 50
Activity (Vero): > 10 µg/mL
selectivity ratio [6]: > 50
selectivity ratio [7]: > 50
Ratio (Cryptococcus neoformans [8]): 4
IC50 (Staphylococcus aureus [9]): 6.88 µg/mL (≈ 8.5 µM)
MBC100 (Staphylococcus aureus [9]): inactive
MIC (Staphylococcus aureus [9]): 20 µg/mL (≈ 24.7 µM)
Activity (LLC-PK1): > 10 µg/mL
Activity (Nakaseomyces glabratus): inactive
Activity (KB): > 10 µg/mL
selectivity ratio [10]: > 50
selectivity ratio [11]: > 50
Activity (Escherichia coli): inactive

Activity (Lipid bilayer): Active
IC50 (Cryptococcus neoformans [2]): 0.07 µg/mL (≈ 0.102 µM)
MIC (Cryptococcus neoformans [2]): 0.16 µg/mL (≈ 0.232 µM)
Activity [12]: inactive
Activity [13]: Active
SMILES: CC(C)(C)c1ccc(-c2nc(C[C@H](NC(=O)[C@@H](N)CCCNC(=N)N)C(=O)N[C@@H](CCCNC(=N)N)C(=O)NCc3ccccc3)c[nH]2)cc1
MFC100 (Cryptococcus neoformans [2]): 0.16 µg/mL (≈ 0.232 µM)
Activity (Candida albicans): inactive
Activity (BT-549): > 10 µg/mL
Activity (SK-OV-3): > 10 µg/mL
Activity (Pichia kudriavzevii): inactive
Activity (Aspergillus fumigatus): inactive
Activity (SK-MEL): > 10 µg/mL
selectivity ratio [3]: > 143
selectivity ratio [5]: > 143
Activity (Vero): > 10 µg/mL
selectivity ratio [6]: > 143
selectivity ratio [7]: > 143
Ratio (Cryptococcus neoformans [8]): 8
Activity (LLC-PK1): > 10 µg/mL
Activity (Nakaseomyces glabratus): inactive
Activity (KB): > 10 µg/mL
selectivity ratio [10]: > 143
selectivity ratio [11]: > 143
Activity (Escherichia coli): inactive
